What was measured:
[1] = Cytotoxicity against human MIAPaCa2 cells assessed as cell growth inhibition at 50 uM after 48 hrs by MTT assay; assay type: functional; conditions: MIA PaCa-2, 48 h, read-out: GI
Summary of the method: (§1)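 Adherent lines at 70–75% confluence, grown at 37 °C in 5% CO2 with 10% FCS. Exposed 48 h to compound in DMSO (vehicle <0.2% v/v). MTT dye added 3 h before termination; formazan dissolved in DMSO, OD 570 nm with 620 nm reference. Growth inhibition expressed as % of untreated; IC50 taken from the dose series.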

[2] = Cytotoxicity against human PC3 cells assessed as cell growth inhibition at 30 uM after 48 hrs by MTT assay; assay type: functional; conditions: PC-3, 48 h, read-out: GI; summary of the method: as §1
[3] = Cytotoxicity against human HL60 cells assessed as cell growth inhibition at 50 uM after 48 hrs by MTT assay; assay type: functional; conditions: HL-60, 48 h, read-out: GI
Summary of the method: (§2)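 HL-60 suspension cells, 1.5 × 10^4 per well, grown at 37 °C in 5% CO2 with 10% FCS. Treated 48 h with compound in DMSO (vehicle <0.2% v/v). MTT added 3 h before the end. Formazan dissolved in DMSO and read at 570 nm (reference 620 nm). % growth inhibition computed against untreated cells; IC50 taken from the concentration series.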

[4] = Cytotoxicity against human HepG2 cells assessed as cell growth inhibition at 50 uM after 48 hrs by MTT assay; assay type: functional; conditions: HepG2, 48 h, read-out: GI; summary of the method: as §1
[5] = Cytotoxicity against human MIAPaCa2 cells assessed as cell growth inhibition at 30 uM after 48 hrs by MTT assay; assay type: functional; conditions: MIA PaCa-2, 48 h, read-out: GI; summary of the method: as §1
[6] = Cytotoxicity against human PC3 cells assessed as cell growth inhibition at 50 uM after 48 hrs by MTT assay; assay type: functional; conditions: PC-3, 48 h, read-out: GI; summary of the method: as §1
[7] = Lipophilicity, log P of the compound; assay type: physicochemical; conditions: octanol/water
[8] = Cytotoxicity against human LS180 cells assessed as cell growth inhibition at 50 uM after 48 hrs by MTT assay; assay type: functional; conditions: LS180, 48 h, read-out: GI; summary of the method: as §1
[9] = Aqueous solubility of the compound at pH 7; assay type: physicochemical
[10] = Cytotoxicity against human LS180 cells assessed as cell growth inhibition at 30 uM after 48 hrs by MTT assay; assay type: functional; conditions: LS180, 48 h, read-out: GI; summary of the method: as §1
[11] = Cytotoxicity against human HL60 cells assessed as cell growth inhibition at 30 uM after 48 hrs by MTT assay; assay type: functional; conditions: HL-60, 48 h, read-out: GI; summary of the method: as §2
[12] = Cytotoxicity against human HepG2 cells assessed as cell growth inhibition at 30 uM after 48 hrs by MTT assay; assay type: functional; conditions: HepG2, 48 h, read-out: GI; summary of the method: as §1
[13] = Cytotoxicity against human HepG2 cells assessed as cell growth inhibition after 48 hrs by MTT assay; assay type: functional, cell-based; conditions: HepG2, 48 h; summary of the method: as §1
[14] = Cytotoxicity against human LS180 cells assessed as cell growth inhibition after 48 hrs by MTT assay; assay type: functional, cell-based; conditions: LS180, 48 h; summary of the method: as §1

Row | SMILES | inhibition of growth at 50 µM [1] | inhibition of growth at 30 µM [2] | inhibition of growth at 50 µM [3] | inhibition of growth at 50 µM [4] | inhibition of growth at 30 µM [5] | inhibition of growth at 50 µM [6] | logP [7] | inhibition of growth at 50 µM [8] | solubility [9] | inhibition of growth at 30 µM [10] | inhibition of growth at 30 µM [11] | inhibition of growth at 30 µM [12] | IC50 [13] | IC50 [14]
1 | CCOc1cc(/C=C/C(=O)c2ccc(OCCO[C@H]3O[C@@H]4O[C@@]5(C)CC[C@H]6[C@H](C)CC[C@@H]([C@H]3C)[C@@]46OO5)cc2)ccc1O | 49.8% | 55.1% | 84.1% | 28.2% | 49.4% | 58.9% | 5.34 to 7.45 | 36.3% | < 10 µg/mL | 27.4% | 80.8% | 25.5% | – | –
2 | C[C@H]1[C@@H](OCCOc2ccc(/C=C/C(=O)c3ccc(Cl)s3)cc2)O[C@@H]2O[C@@]3(C)CC[C@H]4[C@H](C)CC[C@@H]1[C@@]24OO3 | 59.7% | 37.4% | 92.1% | 25.2% | 53.2% | 39.9% | 5.34 to 7.45 | 41.6% | < 10 µg/mL | 39.5% | 91.9% | 21.1% | – | –
3 | C[C@H]1[C@@H](OCCOc2ccc(/C=C/C(=O)c3cccc(O)c3)cc2)O[C@@H]2O[C@@]3(C)CC[C@H]4[C@H](C)CC[C@@H]1[C@@]24OO3 | 51.1% | 47.6% | 76.5% | 38.3% | 44.1% | 49.5% | 5.34 to 7.45 | 39.3% | < 10 µg/mL | 31.1% | 77.7% | 33.6% | – | –
4 | C[C@H]1[C@@H](OCCOc2ccc(/C=C/C(=O)c3ccc(OCCO[C@H]4O[C@@H]5O[C@@]6(C)CC[C@H]7[C@H](C)CC[C@@H]([C@H]4C)[C@@]57OO6)cc3)cc2)O[C@@H]2O[C@@]3(C)CC[C@H]4[C@H](C)CC[C@@H]1[C@@]24OO3 | 49.1% | 44.2% | 87.9% | 47.8% | 45.1% | 47.6% | 5.34 to 7.45 | 49.5% | < 10 µg/mL | 45.8% | 85.6% | 40.9% | – | –
5 | COc1cccc2c1C(=O)c1c(O)c3c(c(O)c1C2=O)C[C@@](O)(C(=O)CO)C[C@@H]3O[C@H]1C[C@H](N)[C@H](O)[C@H](C)O1 [DOXORUBICIN] | – | – | – | – | – | – | – | – | – | – | – | – | 540 nM | 840 nM

From ChEMBL document CHEMBL3865799, “Synthesis of a series of novel dihydroartemisinin monomers and dimers containing chalcone as a linker and their anticancer activity” (Eur J Med Chem, 2016)
